ChEMBL document CHEMBL1154625, “New insights into the SAR and binding modes of bis(hydroxyphenyl)thiophenes and -benzenes: influence of additional substituents on 17beta-hydroxysteroid dehydrogenase type 1 (17beta-HSD1) inhibitory activity and selectivity” (J Med Chem, 2009)
Activity calls are given as the source filed them. No cut-off for these calls is given here.

How the values were obtained:
[1] = biological target: T1, 17-beta-hydroxysteroid dehydrogenase type 1 (Homo sapiens, UniProt P14061)
T1 sequence (P14061 whole entry): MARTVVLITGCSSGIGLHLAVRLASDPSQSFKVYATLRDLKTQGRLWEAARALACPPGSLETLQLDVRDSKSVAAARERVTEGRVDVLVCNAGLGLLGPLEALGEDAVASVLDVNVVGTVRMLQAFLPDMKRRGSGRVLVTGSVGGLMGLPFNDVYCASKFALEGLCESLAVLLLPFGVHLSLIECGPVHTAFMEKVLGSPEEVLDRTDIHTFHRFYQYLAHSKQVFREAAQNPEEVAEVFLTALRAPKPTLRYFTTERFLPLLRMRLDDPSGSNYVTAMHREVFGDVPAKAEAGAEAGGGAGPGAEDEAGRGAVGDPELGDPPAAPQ

[2] = biological target: T2, 17-beta-hydroxysteroid dehydrogenase type 2 (Homo sapiens, UniProt P37059); assay: Inhibition of human placental 17betaHSD2 by radiodetection assay
T2 sequence (P37059 whole entry): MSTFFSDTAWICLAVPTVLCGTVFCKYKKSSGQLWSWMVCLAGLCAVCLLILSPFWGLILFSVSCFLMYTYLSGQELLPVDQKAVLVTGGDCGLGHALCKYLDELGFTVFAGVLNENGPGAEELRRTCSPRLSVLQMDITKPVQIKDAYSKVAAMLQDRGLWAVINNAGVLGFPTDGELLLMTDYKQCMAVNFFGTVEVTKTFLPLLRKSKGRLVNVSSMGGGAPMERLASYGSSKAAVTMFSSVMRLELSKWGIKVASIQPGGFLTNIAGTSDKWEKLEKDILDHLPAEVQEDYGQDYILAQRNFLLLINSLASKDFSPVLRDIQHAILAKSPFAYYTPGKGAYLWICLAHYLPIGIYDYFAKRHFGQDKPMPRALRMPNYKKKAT
Method in brief: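 Microsomal fraction from fresh human placenta (pellet after homogenisation and centrifugation). Incubated 20 min at 37 °C with NAD+ 1500 μM and unlabeled E2 plus [2,4,6,7-3H]E2 (500 nM final) in phosphate buffer 50 mM with 20% glycerol and 1 mM EDTA, 1% DMSO. Stopped with HgCl2 and ether-extracted. Substrate and product separated by HPLC with radiodetection. Mean of three determinations.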

[3] = biological target: Cytochrome P450 2D6 (Homo sapiens, UniProt P10635); assay: Inhibition of human hepatic CYP2D6; format: ADME
Method in brief: (§1)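 Tested with commercial P450 inhibition kits, used following the manufacturer's instructions. Values reported as IC50.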

[4] = biological target: Cytochrome P450 2C19 (Homo sapiens, UniProt P33261); assay: Inhibition of human hepatic CYP2C19; format: ADME
Method in brief: as §1

[5] = biological target: Cytochrome P450 3A4 (Homo sapiens, UniProt P08684); assay: Inhibition of human hepatic CYP3A4; format: ADME
Method in brief: as §1

[6] = test system: T47D; assay: […] in human T47D cells assessed as inhibition of E2 formation in presence of E1
[7] = Terminal half life in Wistar rat at 10 mg/kg, po; format: ADME, organism-based; parameters: dose 10 mg/kg, route oral; details: in vivo, read-out: beta t1/2 (converted)
Method in brief: (§2)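 Male Wistar rats (300-330 g), jugular-vein cannulated under ketamine/xylazine anaesthesia, sampled while freely moving. Oral cassette dosing by feeding needle to four rats at 10 mg/kg in labrasol/water (1:1), 5 mL/kg. Blood taken at 0, 1, 2, 3, 4, 6, 8, 10 and 24 h postdose; plasma frozen at -20 °C and quantified by HPLC-MS/MS.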

[8] = test system: Rattus norvegicus; assay: AUC (0 to infinity) in Wistar rat at 10 mg/kg, po; format: ADME, organism-based, Plasma; parameters: time infinity, dose 10 mg/kg, route oral; details: in vivo
Method in brief: as §2

[9] = Tmax in Wistar rat at 10 mg/kg, po; format: ADME, organism-based; parameters: dose 10 mg/kg, route oral; details: in vivo
Method in brief: as §2

[10] = Cmax in Wistar rat at 10 mg/kg, po; format: ADME, organism-based; parameters: dose 10 mg/kg, route oral; details: in vivo
Method in brief: as §2

[11] = biological target: T3, Estrogen receptor (Homo sapiens) (UniProt P03372); assay: Agonist activity at ER in human T47D cells assessed as stimulation of cell proliferation; format: functional, cell-based
T3 sequence (whole entry): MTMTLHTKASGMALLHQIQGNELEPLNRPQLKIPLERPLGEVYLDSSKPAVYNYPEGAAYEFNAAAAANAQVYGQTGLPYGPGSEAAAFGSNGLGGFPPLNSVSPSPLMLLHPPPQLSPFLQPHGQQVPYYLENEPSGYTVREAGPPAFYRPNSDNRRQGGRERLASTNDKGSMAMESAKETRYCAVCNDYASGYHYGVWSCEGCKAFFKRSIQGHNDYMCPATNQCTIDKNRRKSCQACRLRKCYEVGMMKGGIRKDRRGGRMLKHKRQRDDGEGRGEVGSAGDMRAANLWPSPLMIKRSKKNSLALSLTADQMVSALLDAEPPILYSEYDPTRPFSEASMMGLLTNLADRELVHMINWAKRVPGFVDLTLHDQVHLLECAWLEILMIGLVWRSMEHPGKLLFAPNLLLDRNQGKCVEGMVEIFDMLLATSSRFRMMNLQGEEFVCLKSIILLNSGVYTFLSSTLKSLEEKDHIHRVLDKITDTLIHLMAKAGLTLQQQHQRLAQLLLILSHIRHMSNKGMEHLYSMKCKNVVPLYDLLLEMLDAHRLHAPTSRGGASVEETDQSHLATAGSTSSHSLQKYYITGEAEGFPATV
Method in brief: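 T-47D cells grown 48 h in phenol red-free RPMI 1640 with 5% DCC-FCS, insulin and supplements, then exposed to test compound at 100 nM final (1% ethanol) for 8 days. Medium and additive renewed every 2-3 days. E2 0.1 nM served as positive control, ethanol as negative. Viability read by MTT at 590 nm. Stimulation was expressed relative to E2-induced proliferation, mean of ≥3 independent experiments.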

Cytochrome P450 2C19, sequence (P33261 whole entry): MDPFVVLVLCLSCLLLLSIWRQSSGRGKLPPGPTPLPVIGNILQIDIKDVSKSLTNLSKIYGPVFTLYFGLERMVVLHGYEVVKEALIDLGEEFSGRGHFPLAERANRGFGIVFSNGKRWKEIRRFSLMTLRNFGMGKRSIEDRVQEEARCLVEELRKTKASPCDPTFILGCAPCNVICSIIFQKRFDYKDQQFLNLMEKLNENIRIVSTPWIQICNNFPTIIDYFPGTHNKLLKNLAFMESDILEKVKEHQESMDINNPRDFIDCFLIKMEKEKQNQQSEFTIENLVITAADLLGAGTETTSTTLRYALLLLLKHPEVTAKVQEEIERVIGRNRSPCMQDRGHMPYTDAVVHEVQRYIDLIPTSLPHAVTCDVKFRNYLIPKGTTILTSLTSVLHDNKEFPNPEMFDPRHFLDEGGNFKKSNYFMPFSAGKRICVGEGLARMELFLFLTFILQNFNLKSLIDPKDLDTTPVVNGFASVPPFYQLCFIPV
Cytochrome P450 3A4, sequence (P08684 whole entry): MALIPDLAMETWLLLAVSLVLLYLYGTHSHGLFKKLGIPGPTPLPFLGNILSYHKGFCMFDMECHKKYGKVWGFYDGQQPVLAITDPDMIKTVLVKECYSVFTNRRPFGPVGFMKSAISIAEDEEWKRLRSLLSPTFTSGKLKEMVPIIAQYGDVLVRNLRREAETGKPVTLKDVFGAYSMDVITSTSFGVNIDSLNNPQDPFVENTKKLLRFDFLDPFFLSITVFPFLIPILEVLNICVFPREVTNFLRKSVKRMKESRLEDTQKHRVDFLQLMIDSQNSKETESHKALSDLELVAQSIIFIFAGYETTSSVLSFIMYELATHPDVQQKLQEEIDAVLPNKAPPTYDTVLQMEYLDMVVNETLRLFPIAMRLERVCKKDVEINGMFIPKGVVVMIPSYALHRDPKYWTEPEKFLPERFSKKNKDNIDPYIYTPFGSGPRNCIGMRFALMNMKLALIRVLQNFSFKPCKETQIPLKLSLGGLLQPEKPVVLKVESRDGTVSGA
Cytochrome P450 2D6, sequence (P10635 whole entry): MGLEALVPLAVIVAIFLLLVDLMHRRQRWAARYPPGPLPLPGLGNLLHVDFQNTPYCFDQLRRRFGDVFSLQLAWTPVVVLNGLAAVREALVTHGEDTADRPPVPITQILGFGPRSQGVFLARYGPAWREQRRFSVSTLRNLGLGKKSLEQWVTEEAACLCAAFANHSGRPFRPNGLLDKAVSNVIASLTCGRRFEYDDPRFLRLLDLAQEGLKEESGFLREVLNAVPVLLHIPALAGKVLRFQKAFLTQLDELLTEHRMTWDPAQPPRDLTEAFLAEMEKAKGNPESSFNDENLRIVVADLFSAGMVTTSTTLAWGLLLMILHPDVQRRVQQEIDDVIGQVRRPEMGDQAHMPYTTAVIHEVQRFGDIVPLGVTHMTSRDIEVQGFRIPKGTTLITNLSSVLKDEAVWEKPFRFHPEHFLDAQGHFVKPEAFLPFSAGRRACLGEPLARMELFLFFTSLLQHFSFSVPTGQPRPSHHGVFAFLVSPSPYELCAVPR

Compound | IC50 [1] [nM] | IC50 [2] [nM] | further results
Cc1cc(-c2ccc(-c3cccc(O)c3)cc2)ccc1O | 171 | 1250 | –
Oc1cccc(-c2ccc(-c3ccc(S)cc3)s2)c1 | > 5000 | – | –
Oc1ccc(-c2ccc(-c3cc(O)cc(F)c3)s2)cc1 | 42 | 463 | –
Oc1ccc(-c2cc(-c3cccc(O)c3)c(-c3cccc(O)c3)s2)cc1 | > 1000 | – | –
CS(=O)(=O)Nc1cccc(-c2ccc(-c3cccc(O)c3)s2)c1 | – | 1570 | –
Cc1cc(-c2cnc(-c3cccc(O)c3)s2)ccc1O | 143 | – | –
Oc1cccc(-c2ccc(-c3ccc(O)c(F)c3)cc2)c1 | 123 | 872 | –
Oc1cccc(-c2cc(-c3ccc(O)c(F)c3)cs2)c1 | 64 | 510 | –
CCOC(=O)/C=C/c1cc(-c2ccc(-c3cccc(O)c3)s2)ccc1O | 130 | 502 | –
Oc1cccc(-c2cc(-c3ccccc3)c(-c3cccc(O)c3)s2)c1 | 493 | – | –
Oc1cc(F)cc(-c2ccc(-c3ccc(O)c(F)c3)s2)c1 | 29 | 227 | –
Oc1cccc(-c2ccc(-c3cc(F)c(O)c(F)c3)s2)c1 | 56 | 312 | –
Cc1cc(-c2csc(-c3cccc(O)c3)c2)ccc1O | 64 | – | IC50 [3]: > 1500 nM; IC50 [4]: 1500 nM; IC50 [5]: > 1500 nM; IC50 [6]: 362 nM
Oc1ccc(-c2ccc(-c3ccc(F)c(O)c3)s2)cc1 | 113 | 183 | –
Oc1cc(-c2ccc(-c3ccc(O)c(F)c3)s2)ccc1F | 17 | 218 | –
N#Cc1ccc(-c2ccc(-c3cccc(O)c3)s2)cc1 | > 1000 | – | –
Oc1cccc(-c2ccc(-c3ccc(F)c(O)c3)cc2)c1 | 51 | 253 | –
O=C(/C=C/c1cc(-c2ccc(-c3cccc(O)c3)s2)ccc1O)Nc1ccccc1 | 427 | 468 | –

Compound | IC50 [1] [nM] | IC50 [2] [nM] | further results
Cc1cc(-c2ccc(-c3cccc(O)c3)s2)ccc1O | 46 | – | IC50 [3]: > 1500 nM; half-life [7]: 3.8 h; AUC [8]: 12275 ng/mL; Tmax [9]: 4 h; Cmax [10]: 905 ng/mL; IC50 [4]: 940 nM; Activity [11]: inactive; IC50 [5]: 500 nM; IC50 [6]: 426 nM
Cc1cc(-c2cccc(O)c2)sc1-c1cccc(O)c1 | 567 | 856 | –
CS(=O)(=O)NCc1cccc(-c2ccc(-c3cccc(O)c3)s2)c1 | > 1000 | – | –
Nc1ccc(-c2ccc(-c3cccc(O)c3)s2)cc1 | > 5000 | – | –
Cc1ccc(-c2ccc(-c3ccc(O)cc3)s2)cc1O | > 5000 | – | –
Cc1ccc(S(=O)(=O)NCc2cccc(-c3ccc(-c4cccc(O)c4)s3)c2)cc1 | 350 | 276 | –
Oc1cccc(-c2ccc(-c3cccc(F)c3)s2)c1 | – | 1820 | –
Oc1cccc(-c2ccc(-c3ccc(F)cc3)s2)c1 | – | 3650 | –
Cc1cc(O)cc(-c2ccc(-c3ccc(O)cc3)s2)c1 | 629 | 2580 | –
Oc1ccc(-c2ccc(-c3ccc(O)c(O)c3)s2)cc1 | > 5000 | – | –
O=C(CCc1cc(-c2ccc(-c3cccc(O)c3)s2)ccc1O)Nc1ccccc1 | 620 | 982 | –
Oc1cccc(-c2ccc(-c3ccc(F)c(F)c3)s2)c1 | 780 | 2640 | –
Oc1cccc(-c2ccc(-c3ccc(O)c(O)c3)s2)c1 | 402 | – | –
Oc1cccc(-c2ccc(-c3ccc(O)c(C(F)(F)F)c3)s2)c1 | 38 | 97 | –
Oc1cccc(-c2cc(-c3cccc(O)c3)c(-c3cccc(O)c3)s2)c1 | 119 | 188 | –
Oc1cccc(-c2ccc(-c3ccc(O)c(-c4ccccc4)c3)s2)c1 | > 5000 | – | –
Oc1cccc(-c2ccc(-c3ccc(O)c(F)c3)s2)c1 | 8 | – | IC50 [3]: > 1500 nM; half-life [7]: 2.7 h; AUC [8]: 19407 ng/mL; Tmax [9]: 8 h; Cmax [10]: 1390 ng/mL; IC50 [4]: 1500 nM; IC50 [5]: 820 nM; IC50 [6]: 282 nM
